From ChEMBL document CHEMBL3244378, “Antiestrogens and antiestrogen metabolites: preparation of tritium-labeled (+/-)-cis-3-[p-(1,2,3,4-tetrahydro-6-methoxy-2-phenyl-1-naphthyl)phenoxyl]-1,2-propanediol (U-23469) and characterization and synthesis of a biologically important metabolite” (J Med Chem, 1979)

Tests used:
[1] = target: T1, Estrogen receptor (Rattus norvegicus) (UniProt P06211); test: Displacement of [3H]-estradiol from estrogen receptor in rat uterine cytosol at 10^-4 to 10^-10 M after 16 hrs relative to estradiol; conditions: Uterus
T1 sequence (whole entry): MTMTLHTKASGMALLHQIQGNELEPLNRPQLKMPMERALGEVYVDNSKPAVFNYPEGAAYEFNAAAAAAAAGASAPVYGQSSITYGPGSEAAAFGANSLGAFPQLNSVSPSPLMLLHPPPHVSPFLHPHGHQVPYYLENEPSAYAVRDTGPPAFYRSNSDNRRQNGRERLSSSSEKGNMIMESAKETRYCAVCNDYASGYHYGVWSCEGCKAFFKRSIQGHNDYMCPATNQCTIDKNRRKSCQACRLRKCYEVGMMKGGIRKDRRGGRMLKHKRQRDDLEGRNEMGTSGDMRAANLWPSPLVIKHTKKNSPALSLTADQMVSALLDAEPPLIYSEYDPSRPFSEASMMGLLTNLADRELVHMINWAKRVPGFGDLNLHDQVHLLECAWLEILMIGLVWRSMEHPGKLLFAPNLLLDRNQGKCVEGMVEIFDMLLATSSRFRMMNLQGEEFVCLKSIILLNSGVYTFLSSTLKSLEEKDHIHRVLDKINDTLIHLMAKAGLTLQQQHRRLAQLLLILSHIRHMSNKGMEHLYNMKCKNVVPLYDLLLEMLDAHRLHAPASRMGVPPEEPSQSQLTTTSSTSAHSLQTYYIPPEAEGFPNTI

Serum = test: Drug metabolism in rat serum assessed as metabolite level at 25 ug, sc after 1 hr by TLC analysis; format: ADME, organism-based; conditions: in vivo
Summary of the method: (§1)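 Immature rats given tritiated antiestrogen, 25 μg sc per rat. At 1 and 13 h, serum was prepared and extracted with ethyl acetate. Uteri were homogenized, the nuclear pellet washed three times, then extracted with ethanol. Extracts were concentrated, run on silica gel TLC in anesthetic ether–ethanol (98:2), and radioactivity counted by liquid scintillation.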

[2] = Drug metabolism in rat uterine nuclear fraction assessed as (5R,6S)-5-(4-hydroxyphenyl)-6-phenyl-5,6,7,8-tetrahydronaphthalen-2-ol level at 25 ug, sc after 18 hrs by TLC analysis; format: ADME, organism-based; conditions: in vivo
[3] = Drug metabolism in rat uterine nuclear fraction assessed as 1-(p-Hydroxyphenyl)-2-phenyl-6-methoxy-1,2,3,4-tetrahydronaphthalene level at 25 ug, sc after 18 hrs by TLC analysis; format: ADME, organism-based; conditions: in vivo
[4] = Drug metabolism in rat uterine nuclear fraction assessed as metabolite level at 25 ug, sc after 13 hrs by TLC analysis; format: ADME, organism-based; conditions: in vivo
Summary of the method: as §1

[5] = Drug metabolism in rat uterine nuclear fraction assessed as 3-(4-((1R,2S)-6-hydroxy-2-phenyl-1,2,3,4-tetrahydronaphthalen-1-yl)phenoxy)propane-1,2-diol level at 25 ug, sc after 18 hrs by TLC analysis; format: ADME, organism-based; conditions: in vivo
[6] = Drug uptake in rat estrogen receptor expressing uterine at 25 ug, sc after 13 hrs by high salt sucrose density gradient analysis in presence of unlabeled estradiol; format: ADME, organism-based, Uterus; conditions: in vivo
Summary of the method: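 Rats pretreated 1 h in vivo with 5 μg unlabeled estradiol or saline vehicle, then given 25 μg tritiated antiestrogen sc. Uteri excised; washed 800g nuclear pellet extracted 1 h at 0 °C with buffer containing 0.4 M KCl. Extract charcoal-dextran treated, ¹⁴C ovalbumin and γ-globulin markers added. High-salt sucrose gradients spun 17 h, 4 °C, 270000g; 5S binding read.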

[7] = Drug metabolism in rat uterine nuclear fraction assessed as 1-[p-(2,3-Dihydroxyphenyl)phenyl]-2-phenyl-6-methoxy-1,2,3,4-tetrahydronaphthalene level at 25 ug, sc after 18 hrs by TLC analysis; format: ADME, organism-based; conditions: in vivo
[8] = Drug metabolism in rat uterine nuclear fraction assessed as metabolite level at 25 ug, sc after 1 hr by TLC analysis; format: ADME, organism-based; conditions: in vivo
Summary of the method: as §1

SMILES	RBA [1]	also measured
CC[C@H](c1ccc(O)cc1)[C@@H](CC)c1ccc(O)cc1	300	–
COc1ccc2c(c1)CC[C@@H]1[C@@H]2CC[C@]2(C)[C@@H](O)CC[C@@H]12	3	–
COc1ccc2c(c1)CC[C@H](c1ccccc1)[C@@H]2c1ccc(O)cc1	0.24	–
OCC(O)COc1ccc([C@@H]2c3ccc(O)cc3CC[C@@H]2c2ccccc2)cc1 (stereo partly specified)	39.1	–
Oc1ccc([C@@H]2c3ccc(O)cc3CC[C@@H]2c2ccccc2)cc1	29.8	–
COc1ccc2c(c1)CC[C@H](c1ccccc1)[C@@H]2c1ccc(OCC(O)CO)cc1 (mixture of isomers)	0.1	Drug metabolism (Serum): metabolite_detected; Drug metabolism [2]: metabolite_detected; Drug metabolism [3]: metabolite_detected; Drug metabolism [4]: metabolite_detected; Drug metabolism [5]: metabolite_detected; Drug metabolism [6]: metabolite_detected; Drug metabolism [7]: metabolite_detected; Drug metabolism [8]: metabolite_detected
CC[C@H](c1ccc(O)cc1)[C@@H](CC)c1ccc(OC)cc1 (relative stereo)	19.3	–
CC[C@H](c1ccc(O)cc1)[C@@H](CC)c1ccc(OCC(O)CO)cc1 (relative stereo)	6.9	–
